Screens from PubChem.
This is a sample that favours compounds with a hit; in the whole collection about 2.9% have one here.
OX1R antag-1 = antagonists of human orexin 1 receptor. 330,000 compounds, 0.43% hits. O43613. CHO/OX1R cells, Fluo-8 calcium fluorescence, orexin A. inhibition, % at 5 µM;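 active means inhibition above its plate's threshold, mean inhibition of all tested compounds on the plate plus 3 SD, cut at about 37% in these data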;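 further: 0% = orexin A challenge wells and 100% = SB-334867-A antagonist wells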
Target sequence (O43613 whole entry, looked up): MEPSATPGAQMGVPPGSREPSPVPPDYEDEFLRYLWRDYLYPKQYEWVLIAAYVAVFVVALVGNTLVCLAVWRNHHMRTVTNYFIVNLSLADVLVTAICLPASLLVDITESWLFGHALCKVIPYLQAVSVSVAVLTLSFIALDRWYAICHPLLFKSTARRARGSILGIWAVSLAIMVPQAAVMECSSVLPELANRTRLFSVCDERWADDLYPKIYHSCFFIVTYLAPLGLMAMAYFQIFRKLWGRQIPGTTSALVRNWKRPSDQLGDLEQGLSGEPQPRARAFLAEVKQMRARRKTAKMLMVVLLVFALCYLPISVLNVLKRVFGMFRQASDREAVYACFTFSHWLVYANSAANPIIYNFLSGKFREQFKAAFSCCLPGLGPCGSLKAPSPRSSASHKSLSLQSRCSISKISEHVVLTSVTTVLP
CHO-K1 Ca antag = counter-screen for M1 antagonists: effect in parental CHO-K1 cells. ATP-induced calcium, Fluo-8 fluorescence. inhibition, % at 3 µM. 360,000 compounds, 0.6% hits. AID 602250;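 active means inhibition above a per-plate cutoff, the plate's mean sample inhibition plus 3 SD, cut at about 24% in these data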;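 further: 0% = DMSO plus EC80 ATP and 100% = DMSO alone without ATP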
CHO parental Ca = counter-screen: ATP calcium response change in parental CHO cells; parental CHO-K1, ATP-induced calcium, Fluo-8 fluorescence; 330,000 compounds, 0.63% hits; inhibition, % at 5.6 µM;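 active means inhibition above that plate's mean sample inhibition plus 3 SD, cut at about 26% in these data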;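 further: 0% = ATP-challenged DMSO wells and 100% = DMSO wells without ATP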
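Assay system: untransfected parental CHO cell line. Also added: ATP agonist challenge. Dosing: one dose, 5.6 µM nominal. Measured by: Fluo-8 fluorescence. Read-out: % inhibition. Benchmarks: ATP wells versus no-ATP DMSO wells. Repeats: no replicates.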
OX1R antag-2 = blocks the human orexin 1 receptor; O43613; inhibition, % at 6.6 µM; 330,000 compounds, 1.8% hits; AID 485270; OX1R-expressing cells, FRET antagonist read-out; in the data active means inhibition mostly above about 38%, no sharp cut-off; inactive means mostly below about 40%;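 further: 0% = agonist challenge alone and 100% = reference antagonist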
CHO-K1 Ca PAM = M1 PAM counterscreen hit in parental CHO-K1 cells | ATP EC20, Fluo-8 calcium fluorescence; 0% at ATP EC20, 100% at ATP max | activation, % at 3 µM | 360,000 compounds, 0.02% hits;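 active means activation above the run cutoff, the mean activation of all test compounds plus 3 SD, cut at about 40% in these data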;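 further: peak over basal fluorescence ratio in a 140 s read after ATP addition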
CHO-K1 Ca ag = counter-screen for M1 agonists: effect in parental CHO-K1 cells. activation, % at 3 µM. Fluo-8 calcium fluorescence; scaled to maximal ATP response, vehicle zero. 360,000 compounds, 0.48% hits; in the data active means activation above about 15%;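 further: untransfected CHO-K1 host cells lacking M1 receptor as counterscreen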
OX1R Fluo8 conf = confirmation of human orexin 1 receptor antagonists | shares compounds with OX1R antag-1 | CHO/OX1R cells, orexin A calcium Fluo-8 fluorescence | inhibition, % at 5 µM | 1,100 compounds, 38% hits | AID 492963; in the data active means inhibition above about 29%;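 further: 0% = agonist challenge alone and 100% = reference antagonist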
CHO Ca triplic = signal in parental CHO cells, OX1R antagonist counter-screen | parental CHO-K1, ATP-induced calcium, Fluo-8 fluorescence | 1,100 compounds, 9.3% hits | shares compounds with OX1R antag-1 | inhibition, % at 5.6 µM;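 active means inhibition above a per-plate limit, the mean inhibition of that plate's test compounds plus 3 SD, cut at about 25% in these data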;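 further: 0% = ATP challenge with DMSO and 100% = DMSO without ATP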
OX1R HTRF confirm = OX1R (human) antagonism, HTRF confirmed; OX1R-expressing cells, HTRF antagonist assay; shares compounds with OX1R antag-2; inhibition, % at 6.6 µM; 1,800 compounds, 49% hits; in the data active means inhibition above about 55%;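 further: CHO cells expressing OX1R stimulated with orexin A at about EC80; 0% = agonist challenge alone and 100% = reference antagonist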
CHO-K1 HTRF = counter-screen for OX1R antagonists: effect in parental CHO-K1 cells; shares compounds with OX1R antag-2; HTRF counterscreen; inhibition, % at 6.6 µM; 1,800 compounds, 48% hits; AID 493232; in the data active means inhibition above about 17%;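 further: 0% = agonist challenge with vehicle and 100% = vehicle alone without agonist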
* = called active by the depositor.

`O=C(Nc1ncccn1)c1cccc(F)c1` gave OX1R antag-1 -6.1, CHO-K1 Ca antag -5.1, CHO parental Ca -5.5, OX1R antag-2 13.9, CHO-K1 Ca PAM 19.8 and CHO-K1 Ca ag 1.0.
Screening CCCCn1c(N)c(N(CCOC)C(=O)C2CCCN(C(=O)c3ccc(Cl)cc3)C2)c(=O)[nH]c1=O (stereo not drawn) returned OX1R antag-1 -9.8, CHO-K1 Ca antag -11.2, CHO parental Ca 4.1, OX1R antag-2 9.5, CHO-K1 Ca PAM 13.5 and CHO-K1 Ca ag -0.3.
COc1ccc(S(=O)(=O)n2nc(OC(=O)c3c(-c4ccccc4Cl)noc3C)cc2N)cc1 was read as OX1R antag-1 36.3, CHO-K1 Ca antag 4.4, CHO parental Ca 4.3, OX1R antag-2 40.7, CHO-K1 Ca PAM -2.1, CHO-K1 Ca ag -0.1, OX1R Fluo8 conf -7.7 and CHO Ca triplic -13.5.
COCCNC(=O)C(c1ccc(C)cc1)N(Cc1ccccc1)C(=O)CCC(=O)Nc1ccccn1 (stereo not drawn) was read as OX1R antag-1 31.7, CHO-K1 Ca antag -5.0, CHO parental Ca -21.3, OX1R antag-2 72.2*, CHO-K1 Ca PAM 10.6, CHO-K1 Ca ag 1.2, OX1R Fluo8 conf 39.5*, CHO Ca triplic -10.2, OX1R HTRF confirm 88.4* and CHO-K1 HTRF 0.6.
Screening Cc1cc2nc3c(=O)[nH]c(=S)[nH]c3nc2cc1NC(=O)C(F)(F)F returned OX1R antag-1 29.4, CHO-K1 Ca antag -5.0, CHO parental Ca 20.5, OX1R antag-2 48.7*, CHO-K1 Ca PAM 7.2, CHO-K1 Ca ag 5.8, OX1R Fluo8 conf 7.0, CHO Ca triplic 3.5, OX1R HTRF confirm 47.0 and CHO-K1 HTRF 88.3*.
For Cc1cc(C(=O)CCC(=O)NCC(=O)Nc2c(C)cccc2C)c(C)s1 the results were OX1R antag-1 -4.8, CHO-K1 Ca antag -8.5, CHO parental Ca -5.5, OX1R antag-2 7.6, CHO-K1 Ca PAM -7.7 and CHO-K1 Ca ag 0.1.
Screening Cc1nc2ccc3nc(NC(=O)c4ccco4)sc3c2s1 returned OX1R antag-1 61.5*, CHO-K1 Ca antag -0.5, CHO parental Ca -18.3, OX1R antag-2 72.1*, CHO-K1 Ca PAM -15.9, CHO-K1 Ca ag 0.0, OX1R Fluo8 conf 23.2, CHO Ca triplic -5.1, OX1R HTRF confirm 84.4* and CHO-K1 HTRF 1.6.
Screening COc1ccc(NC(=O)c2ccc(NC(=O)COC(=O)c3cnc(C)cn3)cc2)cc1 returned OX1R antag-1 30.9, CHO-K1 Ca antag -11.9, CHO parental Ca 1.6, OX1R antag-2 11.2, CHO-K1 Ca PAM -8.0, CHO-K1 Ca ag 0.2, OX1R Fluo8 conf 4.0 and CHO Ca triplic 12.1.
Cc1cccc(NC(=O)c2cc(-c3cc(C)cc(C)c3O)n[nH]2)c1 was read as OX1R antag-1 39.8, CHO-K1 Ca antag -1.5, CHO parental Ca 6.5, OX1R antag-2 63.8*, CHO-K1 Ca PAM -4.2, CHO-K1 Ca ag 6.8, OX1R Fluo8 conf 16.9, CHO Ca triplic 4.2, OX1R HTRF confirm 68.9* and CHO-K1 HTRF 12.8.
Screening c1ccc(-c2nccc(-c3ccc4c(c3)OCO4)n2)cc1 returned OX1R antag-1 33.4, CHO-K1 Ca antag -7.7, CHO parental Ca -9.2, OX1R antag-2 90.0*, CHO-K1 Ca PAM 8.1, CHO-K1 Ca ag -0.1, OX1R Fluo8 conf 12.6, CHO Ca triplic 16.7, OX1R HTRF confirm 83.9* and CHO-K1 HTRF 8.2.
Screening CCN(CC)S(=O)(=O)c1ccc(C(C)NC(=O)C2CCCN2C(=O)c2cccs2)cc1 (stereo not drawn) returned OX1R antag-1 -21.8, CHO-K1 Ca antag -9.1, CHO parental Ca -19.8, OX1R antag-2 1.8, CHO-K1 Ca PAM -6.3 and CHO-K1 Ca ag 0.4.
Screening Nc1c(C(=O)c2ccc(Br)s2)oc2ccccc12 returned OX1R antag-1 26.9, CHO-K1 Ca antag -2.2, CHO parental Ca -24.3, OX1R antag-2 76.8*, CHO-K1 Ca PAM 7.0, CHO-K1 Ca ag 0.0, OX1R Fluo8 conf 14.5, CHO Ca triplic -1.7, OX1R HTRF confirm 57.3* and CHO-K1 HTRF 5.5.
Screening CCOC(=O)C1=C(C)N(C[C@@H]2CC[C@@H](Cc3ccc(-c4ccccc4)cc3)O2)C(=O)NC1C1CC1 (stereo partly drawn) returned OX1R antag-1 50.8*, CHO-K1 Ca antag -10.4, CHO parental Ca 12.3, OX1R antag-2 34.0*, CHO-K1 Ca PAM -7.1, CHO-K1 Ca ag -0.5, OX1R Fluo8 conf 10.0, CHO Ca triplic -17.8, OX1R HTRF confirm 28.4 and CHO-K1 HTRF 0.9.
For Cc1cc(NC(=O)CCC(=O)N(Cc2cccs2)C(C(=O)NC2CCCC2)c2ccccc2)no1 (stereo not drawn) the results were OX1R antag-1 51.3*, CHO-K1 Ca antag -4.8, CHO parental Ca -18.8, OX1R antag-2 92.0*, CHO-K1 Ca PAM 10.9, CHO-K1 Ca ag 2.1, OX1R Fluo8 conf 43.9*, CHO Ca triplic -33.1, OX1R HTRF confirm 93.2* and CHO-K1 HTRF 0.6.
Cc1cc(Br)cc2c1NC(=O)C2(c1c(C)n(C)n(-c2ccccc2)c1=O)c1c(C)n(C)n(-c2ccccc2)c1=O was read as OX1R antag-1 31.4, CHO-K1 Ca antag -9.4, CHO parental Ca -7.8, OX1R antag-2 69.2*, CHO-K1 Ca PAM 19.1, CHO-K1 Ca ag 0.4, OX1R Fluo8 conf 57.0*, CHO Ca triplic -5.8, OX1R HTRF confirm 71.5* and CHO-K1 HTRF 8.4.
Cc1ccn2cc(C(=O)Nc3ccc4c(c3)OCCO4)nc2c1 was read as OX1R antag-1 39.6, CHO-K1 Ca antag -23.9, CHO parental Ca -23.8, OX1R antag-2 87.6*, CHO-K1 Ca PAM 1.9, CHO-K1 Ca ag 0.3, OX1R Fluo8 conf 9.5, CHO Ca triplic -1.3, OX1R HTRF confirm 74.5* and CHO-K1 HTRF 8.9.
Screening O=C(Nc1ccc2nc(-c3cccs3)c(-c3cccs3)nc2c1)N1CCOCC1 returned OX1R antag-1 21.1, CHO-K1 Ca antag -4.9, CHO parental Ca -1.8, OX1R antag-2 73.0*, CHO-K1 Ca PAM 13.6, CHO-K1 Ca ag 4.1, OX1R Fluo8 conf 25.1, CHO Ca triplic -0.1, OX1R HTRF confirm 43.7 and CHO-K1 HTRF 14.2.
N#CC(CCc1ccc([N+](=O)[O-])cc1)(CCc1ccc([N+](=O)[O-])cc1)C(N)=O was read as CHO-K1 Ca antag -9.7, CHO-K1 Ca PAM 7.8 and CHO-K1 Ca ag 5.5.
For Cc1ccc(C(=O)N2CCC(Cc3ccccc3)CC2)cc1[N+](=O)[O-] the results were OX1R antag-1 27.6, CHO-K1 Ca antag -12.5, CHO parental Ca 11.2, OX1R antag-2 28.7, CHO-K1 Ca PAM 14.6, CHO-K1 Ca ag 1.3, OX1R Fluo8 conf 17.3 and CHO Ca triplic -3.0.
For Cc1nc(-[n+]2nc(-c3ccncc3)nn2-c2ccccc2)sc1C the results were CHO-K1 Ca antag -13.9, CHO-K1 Ca PAM -4.0 and CHO-K1 Ca ag 0.2.
